Source: ChEMBL document CHEMBL1154210, “Reversal of fluconazole resistance by sulfated sterols from the marine sponge Topsentia sp” (J Nat Prod, 2009)
Calls of active or inactive are those of the source. No cut-off for these calls is given here.

How the values were obtained:
Plasmodium falciparum [1] = assay: Antiprotozoal activity Plasmodium falciparum D6; assay type: functional, organism-based
Candida albicans [2] = assay: Antimicrobial activity against fluconazole-resistant Candida albicans isolate 17 at 13 uM ater 24 hrs in presence of fluconazole; assay type: functional
How it was run: (§1)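 C. albicans isolates #1 and #17 in YPD at 1 × 10^4 CFU/mL final with saline-diluted samples plus fluconazole (DMSO) at ~1/3rd its IC50. 630 nm readings taken before and after 24 h at 37 °C. FIC was derived from checkerboard IC50s of each agent alone and in combination.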

Candida albicans [3] = assay: Antimicrobial activity against fluconazole-susceptible Candida albicans isolate 1 at 13 uM ater 24 hrs in presence of fluconazole; assay type: functional; how it was run: as §1
Staphylococcus aureus = assay: Antimicrobial activity against methicillin resistant Staphylococcus aureus; assay type: functional, organism-based
Pichia kudriavzevii = assay: Antimicrobial activity against Candida Krusei; assay type: functional, organism-based
Candida albicans [4] = assay: Antimicrobial activity against fluconazole-resistant Candida albicans 1758 over expressing MDR1 at 189 uM ater 24 hrs in presence of fluconazole; assay type: functional
How it was run: (§2)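 Broth microdilution in YPD with C. albicans inoculum at 1 × 10^4 CFU/mL final; samples diluted in 0.9% saline. Fluconazole in DMSO at ~1/3rd its IC50, with DMSO-only duplicates. OD 630 nm read before and after 37 °C for 24 h. A checkerboard of sample × fluconazole gave FIC = sum of combination/alone IC50 ratios for each agent.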

Vero [5] = assay: Cytotoxicity against african green monkey Vero cells at 9 uM after 48 hrs by neutral red assay; assay type: cell-based; conditions: chlorocebus sabaeus
Saccharomyces cerevisiae [6] = assay: Antimicrobial activity against azole-resistant Saccharomyces cerevisiae expressing CDR1 efflux pump at 13 uM after 40 to 48 hrs in presence of fluconazole; assay type: functional
How it was run: (§3)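 Checkerboard combination in S. cerevisiae CDR1 efflux pump strain: compound diluted in 0.9% saline, crossed with FLU (in DMSO) over all concentration pairs; inoculum in YPD broth at 1 × 10^4 CFU/mL; incubated 30 °C for 40–48 h; growth read at 630 nm before and after incubation. FIC = (IC50 combined/IC50 alone) summed for compound and FLU.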

[7] = test system: Mycobacterium intracellulare; assay: Antimicrobial activity against Mycobacterium intracellular; assay type: functional, organism-based
Plasmodium falciparum [8] = assay: Antiprotozoal activity Plasmodium falciparum W2; assay type: functional, organism-based
Saccharomyces cerevisiae [9] = assay: Antimicrobial activity against azole-resistant Saccharomyces cerevisiae expressing MDR1 at 13 uM after 40 to 48 hrs in presence of fluconazole; assay type: functional
How it was run: (§4)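 S. cerevisiae strains (MDR1-overexpressing or null pump) inoculated in YPD at 1 × 10^4 CFU/mL final into saline-diluted samples. Fluconazole in DMSO at ~1/10th its IC50, with DMSO-only duplicates. Absorbance at 630 nm read before and after 40–48 h at 30 °C. Checkerboard IC50s combined into FIC (combination/alone ratios summed).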

Saccharomyces cerevisiae [10] = assay: Antimicrobial activity against azole-resistant Saccharomyces cerevisiae expressing null pump at 13 uM after 40 to 48 hrs in presence of fluconazole; assay type: functional; how it was run: as §4
Cryptococcus neoformans = assay: Antimicrobial activity against Cryptococcus neoformans; assay type: functional, organism-based
Candida albicans [11] = assay: Antimicrobial activity against fluconazole-susceptible Candida albicans 1587 at 189 uM ater 24 hrs in presence of fluconazole; assay type: functional; how it was run: as §2
Nakaseomyces glabratus = assay: Antimicrobial activity against Candida glabrata; assay type: functional, organism-based
Leishmania donovani = assay: Antiprotozoal activity Leishmania donovani by Alamar blue assay; assay type: functional, organism-based
Candida albicans [12] = assay: Antimicrobial activity against Fluconazole susceptible Candida albicans 1587 at 194 uM ater 24 hrs in presence of fluconazole; assay type: functional; how it was run: as §2
Candida albicans [13] = assay: Antimicrobial activity against fluconazole-resistant Candida albicans 1758 over expressing MDR1 at 194 uM ater 24 hrs in presence of fluconazole; assay type: functional; how it was run: as §2
Vero [14] = assay: Cytotoxicity against african green monkey Vero cells at 9.25 uM after 48 hrs by neutral red assay; assay type: cell-based; conditions: chlorocebus sabaeus
Vero [15] = assay: Cytotoxicity against african green monkey Vero cells at 11.2 uM after 48 hrs by neutral red assay; assay type: cell-based; conditions: chlorocebus sabaeus
Candida albicans [16] = assay: Antimicrobial activity against fluconazole-susceptible Candida albicans isolate 1 at 26 uM ater 24 hrs in presence of fluconazole; assay type: functional; how it was run: as §1
Saccharomyces cerevisiae [17] = assay: Antimicrobial activity against azole-resistant Saccharomyces cerevisiae expressing null pump at 26 uM after 40 to 48 hrs in presence of fluconazole; assay type: functional; how it was run: as §4
Saccharomyces cerevisiae [18] = assay: Antimicrobial activity against azole-resistant Saccharomyces cerevisiae expressing CDR1 efflux pump at 26 uM after 40 to 48 hrs in presence of fluconazole; assay type: functional; how it was run: as §3
Candida albicans [19] = assay: Antimicrobial activity against fluconazole-resistant Candida albicans isolate 17 at 26 uM ater 24 hrs in presence of fluconazole; assay type: functional; how it was run: as §1
Saccharomyces cerevisiae [20] = assay: Antimicrobial activity against azole-resistant Saccharomyces cerevisiae expressing MDR1 at 26 uM after 40 to 48 hrs in presence of fluconazole; assay type: functional; how it was run: as §4
Candida albicans [21] = assay: Antimicrobial activity against Fluconazole susceptible Candida albicans 1587 at 5.7 uM ater 24 hrs in presence of fluconazole; assay type: functional; how it was run: as §2
Candida albicans [22] = assay: Antimicrobial activity against fluconazole-resistant Candida albicans 1758 over expressing MDR1 at 5.7 uM ater 24 hrs in presence of fluconazole; assay type: functional; how it was run: as §2

**Q.** `C/C=C(\CC[C@](C)(O)[C@H]1[C@@H](O)C[C@H]2[C@@H]3CCc4cc(OS(=O)(=O)[O-])ccc4[C@H]3CC[C@@]21C)C(C)C.[Na+]` was tested. Which Activity (Plasmodium falciparum [1]) did it give?
**A.** Its Activity is “inactive”.

**Q.** What about the “fractional inhibitory concentration index (FICI)” value (Candida albicans [2]) of the same compound?
**A.** The value was 1.3.

**Q.** What about the “fractional inhibitory concentration index (FICI)” value (Candida albicans [3]) of the same compound?
**A.** Its value is 1.5.

**Q.** And the Activity (Staphylococcus aureus)?
**A.** Its Activity is “inactive”.

**Q.** What about the Activity (Pichia kudriavzevii) of the same compound?
**A.** The Activity was “inactive”.

**Q.** What about the “fractional inhibitory concentration index (FICI)” value (Candida albicans [4]) of the same compound?
**A.** Its value is 0.2.

**Q.** And the Activity (Vero [5])?
**A.** Its Activity is “Non-toxic”.

**Q.** And the “fractional inhibitory concentration index (FICI)” value (Saccharomyces cerevisiae [6])?
**A.** The value was 1.04.

**Q.** What about the Activity [7] of the same compound?
**A.** Its Activity is “inactive”.

**Q.** And the Activity (Plasmodium falciparum [8])?
**A.** Its Activity is “inactive”.

**Q.** And the “fractional inhibitory concentration index (FICI)” value (Saccharomyces cerevisiae [9])?
**A.** Its value is 0.08.

**Q.** And the “fractional inhibitory concentration index (FICI)” value (Saccharomyces cerevisiae [10])?
**A.** The value was 1.1.

**Q.** And the Activity (Cryptococcus neoformans)?
**A.** Its Activity is “inactive”.

**Q.** What about the “fractional inhibitory concentration index (FICI)” value (Candida albicans [11]) of the same compound?
**A.** Its value is 1.7.

**Q.** What about the Activity (Nakaseomyces glabratus) of the same compound?
**A.** Its Activity is “inactive”.

**Q.** What about the Activity (Leishmania donovani) of the same compound?
**A.** The Activity was “inactive”.

**Q.** Which Activity (Plasmodium falciparum [1]) does the source give for `C=C(CC[C@](C)(O)[C@H]1[C@@H](O)C[C@H]2[C@@H]3CCc4cc(OS(=O)(=O)[O-])ccc4[C@H]3CC[C@@]21C)C(C)C.[Na+]` here?
**A.** The Activity was “inactive”.

**Q.** What about the “fractional inhibitory concentration index (FICI)” value (Candida albicans [12]) of the same compound?
**A.** Its value is 1.6.

**Q.** And the “fractional inhibitory concentration index (FICI)” value (Candida albicans [2])?
**A.** The value was 1.8.

**Q.** And the “fractional inhibitory concentration index (FICI)” value (Candida albicans [3])?
**A.** Its value is 1.7.

**Q.** And the Activity (Staphylococcus aureus)?
**A.** Its Activity is “inactive”.

**Q.** What about the Activity (Pichia kudriavzevii) of the same compound?
**A.** The Activity was “inactive”.

**Q.** And the “fractional inhibitory concentration index (FICI)” value (Saccharomyces cerevisiae [6])?
**A.** The value was 1.34.

**Q.** And the Activity [7]?
**A.** The Activity was “inactive”.

**Q.** What about the Activity (Plasmodium falciparum [8]) of the same compound?
**A.** Its Activity is “inactive”.

**Q.** What about the “fractional inhibitory concentration index (FICI)” value (Candida albicans [13]) of the same compound?
**A.** Its value is 0.2.

**Q.** And the “fractional inhibitory concentration index (FICI)” value (Saccharomyces cerevisiae [9])?
**A.** Its value is 0.15.

**Q.** What about the “fractional inhibitory concentration index (FICI)” value (Saccharomyces cerevisiae [10]) of the same compound?
**A.** The value was 0.75.

**Q.** And the Activity (Cryptococcus neoformans)?
**A.** The Activity was “inactive”.

**Q.** What about the Activity (Vero [14]) of the same compound?
**A.** Its Activity is “Non-toxic”.

**Q.** And the Activity (Nakaseomyces glabratus)?
**A.** The Activity was “inactive”.

**Q.** And the Activity (Leishmania donovani)?
**A.** Its Activity is “inactive”.

**Q.** How did the Activity (Plasmodium falciparum [1]) turn out when `C/C=C(\CC[C@](C)(O)[C@H]1[C@@H](O)C[C@H]2[C@@H]3CCc4cc(O)ccc4[C@H]3CC[C@@]21C)C(C)C` [GEODISTEROL] was run?
**A.** Its Activity is “inactive”.

**Q.** And the Activity (Staphylococcus aureus)?
**A.** Its Activity is “inactive”.

**Q.** What about the Activity (Pichia kudriavzevii) of the same compound?
**A.** Its Activity is “inactive”.

**Q.** What about the Activity [7] of the same compound?
**A.** The Activity was “inactive”.

**Q.** What about the Activity (Plasmodium falciparum [8]) of the same compound?
**A.** Its Activity is “inactive”.

**Q.** What about the Activity (Cryptococcus neoformans) of the same compound?
**A.** Its Activity is “inactive”.

**Q.** And the Activity (Nakaseomyces glabratus)?
**A.** The Activity was “inactive”.

**Q.** What about the Activity (Leishmania donovani) of the same compound?
**A.** Its Activity is “inactive”.

**Q.** What about the Activity (Vero [15]) of the same compound?
**A.** Its Activity is “Non-toxic”.

**Q.** Which results are given for `CC(C)[C@@H]1OC(=O)[C@@H](Cc2ccccc2)N(C)C(=O)[C@H](C(C)C)OC(=O)[C@@H](Cc2ccccc2)N(C)C(=O)[C@H](C(C)C)OC(=O)[C@@H](Cc2ccccc2)N(C)C1=O` [BEAUVERICIN]?
**A.** fractional inhibitory concentration index (FICI) (Candida albicans [16]): 0.5; fractional inhibitory concentration index (FICI) (Saccharomyces cerevisiae [17]): 3.38; fractional inhibitory concentration index (FICI) (Saccharomyces cerevisiae [18]): 0.04; fractional inhibitory concentration index (FICI) (Candida albicans [19]): 0.7; fractional inhibitory concentration index (FICI) (Saccharomyces cerevisiae [20]): 2.28; fractional inhibitory concentration index (FICI) (Candida albicans [21]): 0.5; fractional inhibitory concentration index (FICI) (Candida albicans [22]): 2.8
